Results gathered from unrelated publications.
Lines come from different studies, so protocols differ.
CTSB: Cathepsin B (CTSB, Homo sapiens, UniProt P07858)
Oprd1: Delta-type opioid receptor (Oprd1, Rattus norvegicus, UniProt P33533)

`Cc1nn(C)cc1-c1nc2c(N3CCN(Cc4ccc(Cl)cc4)CC3)c(Cl)cnc2[nH]1` has a remaining binding of 94% (Myosin light chain kinase family member 4 (MYLK4, Homo sapiens, UniProt Q86YV6); binding, competition with immobilised ligand; 1 µM).
`C#Cc1n[nH]c2c(-c3cn(C(C)c4ccccn4)c(=O)[nH]c3=O)cc(F)cc12` (stereo not shown) has an inhibition of 7.6% (Tyrosine-protein kinase Fyn (FYN, Homo sapiens, UniProt P06241); enzyme activity, inhibitor; 1 µM).
The inhibition of `CC(C)C[C@H](NC(=O)[C@H]1O[C@@H]1C(=O)O)C(=O)NCCCCN=C(N)N` is reported as 97% (CTSB; enzyme activity, inhibitor; 50 nM).
The remaining binding of `COc1ncccc1-c1cnn2ccc(N3CCN(C(=O)OC(C)C)CC3)nc12` is reported as 60% (Serine/threonine-protein kinase TNNI3K (TNNI3K, Homo sapiens, UniProt Q59H18); binding, competition with immobilised ligand; 1 µM).
The remaining binding of `Nc1ncc(-c2nc(N3CCOCC3)nc(N3CCOCC3)n2)c(C(F)F)n1` is reported as 100% (Cyclin-dependent kinase 8 (CDK8, Homo sapiens, UniProt P49336); binding, competition with immobilised ligand; 10 µM).
With `CN1CCN(c2ccc(Nc3nccc(-c4cccc([N+](=O)[O-])c4)n3)cc2C(F)(F)F)CC1` the remaining signal was 93% (Cyclin-dependent kinase 2 homolog (CRK2, Plasmodium falciparum, UniProt P61075); cell-free assay; 10 µM).
The ΔTm of `CCN(CC)CCCC[C@H](NC(=O)[C@H](CC(C)C)NC(=O)[C@H](C)NC(=O)[C@H](Cc1ccccc1)NC(=O)c1ccc(C(C)(C)C)cc1)C(=O)N[C@@H](CO)C(=O)OC` is reported as 0.08 °C (Bromodomain-containing protein 7 (BRD7, Homo sapiens, UniProt Q9NPI1); thermal stability, DSF; 25 µM).
`C[C@@H](O)[C@@H]1CN([C@H](Cc2ccc3ccccc3c2)CN2CCC[C@H]2CN2CCNC[C@@H]2Cc2ccc3ccccc3c2)CCN1CCC12CC3CC(CC(C3)C1)C2` gave a remaining binding of 100% (Oprd1; ligand displacement, radioligand; 0.5 µM, 2 h, pH 7.5, cell membranes).
`CC[C@H](NC(=O)OCc1ccccc1)C(=O)N[C@H](C(=O)N[C@@H](CC(C)C)C(=O)N(C)N(C#N)CCC(N)=O)C(C)(C)C` gave a kon of 8400 M⁻¹ s⁻¹ (CTSB; enzyme activity, inhibitor).
`CC[C@@H](C)[C@@H]1CN([C@@H](CC2CCCCC2)CN2CCC[C@H]2CN2CCNC[C@@H]2CO)CCN1CCC12CC3CC(CC(C3)C1)C2` gave a remaining binding of 90% (Oprd1; ligand displacement, radioligand; 0.5 µM, 2 h, pH 7.5, cell membranes).
`C#Cc1n[nH]c2c(-c3cn([C@@H](C)c4ccccc4)c(=O)[nH]c3=O)cc(F)cc12` gave an inhibition of 2.7% (Mitogen-activated protein kinase kinase kinase kinase 1 (MAP4K1, Homo sapiens, UniProt Q92918); enzyme activity, inhibitor; 0.1 µM).
`OC[C@H]1CNCCN1C[C@@H]1CCCN1C[C@H](CC1CCCCC1)N1CCN(CCC23CC4CC(CC(C4)C2)C3)[C@H](Cc2ccc(O)cc2)C1` has a remaining binding of 96.1% (Oprd1; ligand displacement, radioligand; 0.5 µM, 2 h, pH 7.5, cell membranes).
The inhibition of `CC(C)N1CCC[C@H]1CNC(=O)c1cn(C2CCCC2)c(=O)c2c1c1ccccc1n2C` is reported as 7% (Platelet-activating factor receptor (PTAFR, Homo sapiens, UniProt P25105); ligand displacement, radioligand; 10 µM).
